Compounds with a hit are over-represented: about 2.2% of the library has one in this group of screens.
NRP1-CendR mod: NRP-1/CendR interaction modulation; O14786; FAM-RPARPAR peptide binding to NRP-1, fluorescence polarization; inhibition, % at 25 µM; 360,000 tested, 0.85% active;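 active means inhibition or corrected inhibition above about 18%, plus a signal ratio from 0.5 to 1.5, limit read from the data, passing the limit was not always enough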
ASAP1 inh: blocks human ASAP1-stimulated Arf1 GTP hydrolysis; Q9ULH1; GDP FP detection; inhibition, % at 16.5 µM; 360,000 tested, 0.19% active; AID 624377; in the data active means inhibition above about 25%
ARFGAP1 inh: rat ARFGAP1 inhibition | 360,000 tested, 0.26% active | inhibition, % at 16.5 µM | Arfgap1-stimulated ARF1 GTP hydrolysis, GDP FP detection | Q62848;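 active means inhibition above a per-plate limit, mean inhibition of low control wells plus 3 SD, cut at about 25% in these data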
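Material: truncated rat Arfgap1 GAP domain; Incubation: compound-enzyme preincubation 20 min, reaction 120 min, detection 60 min, 25 °C; Read-out: percent inhibition of Arfgap1-stimulated GTP hydrolysis; Technique: FP, GDP Alexa 633 tracer displaced from anti-GDP antibody, 620/688 nm; Controls: No-Arfgap1 wells (100%) versus DMSO full-reaction wells (0%); Replication: single well per compound.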
Granule exo inh: lytic granule exocytosis inhibition; AID 651702; 360,000 tested, 0.66% active; TALL-104 LAMP-1 surface exposure, flow cytometry; cells stimulated with thapsigargin and PMA; inhibition, % at 10 µM;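 active means inhibition above about 55%, limit read from the data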
V-ATPase pHluor: alters yeast V-ATPase proton transport. S. cerevisiae, pHLuorin cytosolic pH fluorescence. response, % at 10 µM. 350,000 tested, 0.37% active. AID 504577; in the data active means response mostly above about 7.3%, no sharp cut-off; inactive means mostly below about 5.4%; further: actives read high
A number is an active result; - = inactive; . = no result shown.

SMILES | NRP1-CendR mod | ASAP1 inh | ARFGAP1 inh | Granule exo inh | V-ATPase pHluor
COc1ccc(-c2c(-c3ccsc3)oc3ccc(N4CCOCC4)cc23)cn1 | - | - | - | - | -
CC(C)NC(=O)NC(=O)COC(=O)c1cccc(OC(F)F)c1 | - | - | - | - | -
O=C(Nc1ccc(Cl)c(C(F)(F)F)c1)[C@@H]1CC=C[C@@H]2CCN(C3CC3)C(=O)[C@@H]21 | 24 | - | - | - | -
Cc1ccsc1/C=N/NC(=O)C(=O)NCC(C)C | 32 | - | - | - | -
CC1Cn2c(nnc2-c2ccccc2O)S1 (configuration not stated) | - | - | - | - | -
C[C@@]12CCC=C[C@H]1[C@H](c1ccc(/C=C/c3ccccc3)cc1F)N(Cc1ccccc1)C2=O | 21 | - | - | - | -
COc1ccccc1CNC(=O)c1cc(-c2ccccc2)nn1Cc1cc(C)no1 | 27 | - | - | - | -
CCCCOc1ccc(C(=O)Nn2cnnc2)cc1 | 24.9 | - | - | - | -
COc1ccc(NC(=O)/C=C/c2ccco2)cn1 | - | - | - | - | -
COc1ccc(/C=C(/NC(=O)c2ccccc2)C(=O)N2CCCCC2)cc1OC | 28 | - | - | - | -
COc1ccc(CC(=O)Nc2cccc(-c3nnc(-c4ccccc4)o3)c2)cc1OC | - | - | - | 69 | -
COCCNc1nc(-c2ccc(OC)cc2C)c2sc(-c3ccccc3)cc2n1 | - | - | - | - | .
CSc1ccccc1C(=O)N1CCC(CCC(=O)NCc2ccc(F)cc2)CC1 | 31 | - | - | - | -
COC(=O)C1=C(C)N(Cc2cccc(C(F)(F)F)c2)C(=NCC2CC2)NC1c1cccc(F)c1 (configuration not stated) | . | - | - | . | .
Cc1ccccc1NC(=O)Nc1cnccn1 | - | - | - | - | -
Cn1c(Cn2c(=O)sc3ccccc32)nnc1SCC(=O)N1CCN(c2ccccc2)CC1 | 27.0 | - | - | - | -
CC(/C=N/Nc1nnc(C)c(=O)[nH]1)=C\c1ccccc1 | 23.9 | - | - | - | -
CC(C)Cc1ccc(C(C)/C=C2/CCC(CN3CCCCC3)C2=O)cc1 (configuration not stated) | - | - | - | - | -
CCCN(C(=O)C1CCCN(c2ncnc3c2nc2n3CCCCC2)C1)c1ccccc1C (configuration not stated) | . | - | - | . | .
O=C(N/N=C/c1cc(Br)c(Br)o1)c1cccnc1 | 31 | - | - | - | -
CC(=O)c1cccc(NC(=S)N2CCN(c3ccccn3)CC2)c1 | - | - | - | - | -
NC(=O)c1c(N)[nH]c(C(=O)c2ccccc2)c1-c1ccc(Br)cc1 | . | - | - | . | .
NC(=O)COc1ncn(-c2ccccc2)n1 | 28.6 | - | - | - | -
CSc1ccc(CN2CCC(C)(Oc3cccc(F)c3)C2)cc1 (configuration not stated) | - | - | - | - | .
CCOc1ccc(CNC(=O)CN2C(=O)CSc3ccc(S(=O)(=O)N4CCOCC4)cc32)cc1 | - | - | - | - | -
SMILES | NRP1-CendR mod | ASAP1 inh | ARFGAP1 inh | Granule exo inh | V-ATPase pHluor
Cc1cn([C@H]2C[C@H](O)[C@@H](CCC(=O)NCCCn3ccnc3)O2)c(=O)[nH]c1=O | 31 | - | - | - | -
COc1ccc(CNC(=O)CCc2c[nH]c3ccccc23)cc1 | 27 | - | - | - | -
Cc1ccc(NC(=O)c2ccccc2[N+](=O)[O-])nc1 | 29.8 | - | - | - | -
CCOC(=O)C1=C(C(=O)OCC)C2N(Cc3ccc(C#N)cc3)c3ccccc3[C@@]23C[C@@H](C(=O)OC)N(S(=O)(=O)c2ccc(OC)cc2)C3=N1 (some centres not stated) | . | - | - | . | .
O=c1c2ccccc2sn1-c1nccs1 | - | - | - | 85 | -
CCOC(=O)[C@]12CCCC=C1N(Cc1ccco1)C(=O)[C@H](CC(=O)N1CCSCC1)C2 | 20.0 | - | - | - | .
CC(C)(C)S(=O)(=O)N1C[C@H]2C(=C(CCO)C[C@H]3C(=O)N(c4ccccc4)C(=O)[C@H]32)[C@@H]1CCO | . | - | - | . | .
CCOC(=O)C(=N/O)/C(C)=N/NC(C)=O | - | - | - | - | -
COc1ccc(NC(=O)c2cc(CN3C(=O)c4ccccc4C3=O)ccc2OC)cn1 | - | - | - | - | -
Cc1ccc(-c2csc3nc(SCC(=O)Nc4ccc(Cl)c(C(=O)O)c4)[nH]c(=O)c23)cc1 | - | - | - | - | -
C[C@@H]1CN([C@H](C)CO)C(=O)c2c(c3ccccc3n2C)-c2ccccc2CO[C@@H]1CN(C)C(=O)CCN(C)C | . | - | - | . | .
COCCN(C(=O)COC(=O)CCC1CCCCC1)c1c(N)n(Cc2ccccc2)c(=O)[nH]c1=O | - | - | - | - | -
O[C@@H](Cc1ccccc1)[C@@H](/C=C/c1ccccc1)N(Cc1ccccc1)Cc1ccccc1 | . | - | - | . | .
O=C(COc1ccc(Br)cc1CO)Nc1ccc(F)cc1 | 26 | - | - | - | -
CC(C)c1ccccc1OCC(=O)NCC(c1cccs1)N1CCOCC1 (configuration not stated) | - | - | - | - | -
O=c1c2ccccc2c(=O)n(-c2ccccc2)n1CCCCBr | - | - | - | - | -
COc1ccccc1C(=O)N1CCC2CCNC2C1 (configuration not stated) | . | - | - | . | .
Cc1ccc(OCC(=O)N/N=C/c2ccccc2)c([N+](=O)[O-])c1 | 19 | - | - | - | -
COc1ccc(NC(=S)N(CCN2CCOCC2)Cc2ccccc2F)cc1 | 24.1 | - | - | - | -
CCOC(=O)C1(CCc2ccccc2)CCN(Cc2ccc(C(=O)OC)cc2)CC1 | - | - | - | - | -
Cc1cccc(NC(=O)CSc2cc(C(=O)c3nccn3C)c3ccccc3n2)c1 | - | - | - | - | -
CC(=O)Nc1ccc(C2=NNC(=Nc3cccc(S(=O)(=O)N(C)C)c3)SC2)cc1 | - | . | . | - | 7.9
O=C(O)/C(=C\c1ccccc1)c1ccc2ccccc2c1 | 21 | - | - | - | -
Cc1cc(N/C(=C\C(=O)c2ccccc2)c2ccccc2)ccc1Br | . | - | - | . | .

Bioassay records (PubChem)
